Results on seven molecules are retold here after publication PMC5091360 (Science Advances, 2016).

One data set concerns PDGFR-β. To be noted: such as in the case of sunitinib and PDGFR-β; cited from earlier work.
Data set [1] has as its system IgD2 domain from human VEGFR-3. Description: phage PCAIWF binding to recombinant VEGFR-3 IgD2. As to conditions: peptide 100 μg/ml; FLISA, duplicate wells.
The next data set has as its system HUVECs. Nature of the data set: endothelial tube formation in Matrigel. In kind it is cell-based, human. To be noted: peptide 500 μg/ml in Matrigel. The procedure, abridged:
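HUVECs (1.5 × 10^4 per well) plated on Matrigel containing 1% DMSO, with or without peptide (500 μg/ml) in the gel. Cells kept in RPMI 1640 with VEGF-A (30 ng/ml) or VEGF-C (100 ng/ml). Tubes counted per field at 4× by bright-field microscopy. Triplicate wells; two independent experiments; Student's t test.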

Data set [2] deals with IgD2-3 domains from human VEGFR-3. Nature of the data set: phage PCAIWF binding to recombinant VEGFR-3 IgD2-3. To be noted: peptide 100 μg/ml; FLISA, duplicate wells.
The test system of data set [3] is ERK1/2 pathway in lymphatic endothelial cells (LECs). Description: ERK1/2 phosphorylation in lymphatic endothelial cells. In kind it is cell-based, human. To be noted: 10 min, 37°C. The procedure, abridged:
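Human dermal lymphatic microvascular endothelial cells were cultured overnight in EBM2 with 2% FBS, then starved 18 h in EBM2 with 0.2% BSA. They were stimulated with VEGF-A, VEGF-C or FGF-1, with or without test peptide or scrambled peptide (30 μg/ml). Lysates were immunoblotted for total and phospho-ERK1/2 using infrared-dye secondaries, and the phospho/total intensity ratio was taken. Two experiments were run; ANOVA with Tukey.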

Another data set relates to human VEGFR-1. Description: FLISA binding assay, NRP-1 to VEGFR-1. To be noted: human NRP-1, FLISA. The procedure, abridged:
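Human VEGFR-1 extracellular domain coated at 200 ng per well in PBS overnight at 4°C, then blocked with Odyssey blocking buffer. Wells incubated with NRP-1 or NRP-2 in PBS with 10% (v/v) DMSO and 10% blocking buffer, with or without peptide (100 μg/ml). Bound NRP detected with goat anti-NRP-1 or anti-NRP-2 serum (1:100), then IRDye 680LT anti-goat, by infrared scanning. Duplicate wells; ANOVA with Tukey.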

Data set [4] deals with VEGFR-1. To be noted: read-out: Kd, NRP-1 to VEGFR-1; cited from earlier work.
The next data set relates to VEGFR-2. Nature of the data set: phage binding assay, immobilized VEGFR-2. To be noted: 10^8 TU in 50 μl PBS, 2 hours, room temperature; triplicate plating.
The next data set relates to mouse VEGFR-3. Nature of the data set: phage binding assay, immobilized mouse VEGFR-3. To be noted: 10^8 TU in 50 μl PBS, 2 hours, room temperature; control insertless phage Fd; colony count or phage-FLISA; triplicate plating.
Another data set deals with NRP-1. Description: phage binding assay, immobilized NRP-1. As to conditions: 10^8 TU in 50 μl PBS, 2 hours, room temperature; triplicate plating.
For a further data set, the system named is NRP-2. Description: phage binding assay, immobilized NRP-2. As to conditions: 10^8 TU in 50 μl PBS, 2 hours, room temperature; triplicate plating.
The subject of the next data set is human VEGFR-3. Nature of the data set: phage binding assay, immobilized human VEGFR-3. As to conditions: 10^8 TU in 50 μl PBS, 2 hours, room temperature; control insertless phage Fd; colony count or phage-FLISA; triplicate plating.
For data set [5], the system named is VEGFR-1. Nature of the data set: phage binding assay, immobilized VEGFR-1. To be noted: 10^8 TU in 50 μl PBS, 2 hours, room temperature; triplicate plating.
The conditions of data set [6]: clinical studies; cited from earlier work.
A further data set deals with VEGF family. To be noted: cited from earlier work.
For data set [7], the system named is IgD2 domain from human VEGFR-3. Description: VEGF-C binding to recombinant VEGFR-3 IgD2. As to conditions: FLISA, no peptide, duplicate wells.
Data set [8] addresses T1, VEGFR-3 (Mus musculus, UniProt P35917).
T1 sequence (P35917 25-770): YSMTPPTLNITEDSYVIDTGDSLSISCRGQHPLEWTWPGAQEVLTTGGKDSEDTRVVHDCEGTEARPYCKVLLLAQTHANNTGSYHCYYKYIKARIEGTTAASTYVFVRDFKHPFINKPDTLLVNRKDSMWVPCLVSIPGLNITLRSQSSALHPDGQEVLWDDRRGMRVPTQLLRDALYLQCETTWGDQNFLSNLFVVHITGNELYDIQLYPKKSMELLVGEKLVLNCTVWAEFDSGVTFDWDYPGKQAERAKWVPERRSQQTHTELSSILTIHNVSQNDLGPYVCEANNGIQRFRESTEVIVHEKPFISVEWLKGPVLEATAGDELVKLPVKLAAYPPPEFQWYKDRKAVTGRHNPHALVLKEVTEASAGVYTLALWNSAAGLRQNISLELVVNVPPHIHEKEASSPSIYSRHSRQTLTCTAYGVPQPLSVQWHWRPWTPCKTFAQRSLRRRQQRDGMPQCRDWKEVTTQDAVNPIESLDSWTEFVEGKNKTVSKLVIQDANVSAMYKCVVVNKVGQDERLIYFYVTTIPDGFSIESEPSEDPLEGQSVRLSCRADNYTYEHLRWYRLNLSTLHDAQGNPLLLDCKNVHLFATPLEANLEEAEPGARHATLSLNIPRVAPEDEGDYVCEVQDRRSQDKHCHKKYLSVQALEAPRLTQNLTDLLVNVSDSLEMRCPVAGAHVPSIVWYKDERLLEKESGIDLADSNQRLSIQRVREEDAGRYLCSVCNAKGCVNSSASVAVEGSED
Description: competition assay, binding of phage PCAIWF to immobilized VEGFR-3. To be noted: VEGF-A or VEGF-C (10 ng/ml); triplicate plating.

Data set [9] has as its system IgD2-3 domains from human VEGFR-3. Description: VEGF-C binding to recombinant VEGFR-3 IgD2-3. As to conditions: FLISA, no peptide, duplicate wells.
The target in data set [10] is T1, VEGFR-3. Description: competition assay, binding of phage WVCSGG to immobilized VEGFR-3. To be noted: VEGF-C or VEGF-A in competition.
For a further data set, the target named is T2, rat NRP-2 (rat, UniProt O35276).
T2 sequence: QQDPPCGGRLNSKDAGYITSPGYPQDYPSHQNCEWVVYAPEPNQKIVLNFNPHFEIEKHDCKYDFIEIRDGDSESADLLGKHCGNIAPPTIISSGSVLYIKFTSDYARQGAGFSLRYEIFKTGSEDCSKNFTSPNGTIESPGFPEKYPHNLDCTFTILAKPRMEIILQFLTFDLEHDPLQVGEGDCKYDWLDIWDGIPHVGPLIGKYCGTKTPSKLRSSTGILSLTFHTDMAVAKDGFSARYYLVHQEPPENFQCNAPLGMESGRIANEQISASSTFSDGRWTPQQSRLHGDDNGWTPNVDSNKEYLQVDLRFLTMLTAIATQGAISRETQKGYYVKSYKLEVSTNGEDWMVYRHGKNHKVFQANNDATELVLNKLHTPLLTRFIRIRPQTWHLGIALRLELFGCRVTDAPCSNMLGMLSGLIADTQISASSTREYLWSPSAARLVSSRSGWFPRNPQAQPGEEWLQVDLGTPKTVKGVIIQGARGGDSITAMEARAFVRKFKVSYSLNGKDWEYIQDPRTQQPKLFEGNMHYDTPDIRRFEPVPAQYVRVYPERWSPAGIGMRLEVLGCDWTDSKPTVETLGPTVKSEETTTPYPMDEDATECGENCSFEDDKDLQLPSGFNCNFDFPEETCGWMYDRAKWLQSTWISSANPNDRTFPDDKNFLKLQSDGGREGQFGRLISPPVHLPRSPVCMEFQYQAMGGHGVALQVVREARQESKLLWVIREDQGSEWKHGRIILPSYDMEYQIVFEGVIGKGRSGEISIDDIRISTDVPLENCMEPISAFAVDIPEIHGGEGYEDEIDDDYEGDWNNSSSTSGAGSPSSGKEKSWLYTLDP
Description: ELISA. A general note: An ELISA detects its analyte on a solid surface through an enzyme-linked reagent.

`CCN(CC)CCNC(=O)c1c(C)[nH]c(/C=C2\C(=O)Nc3ccc(F)cc32)c1C` [sunitinib]: in the data set on PDGFR-β, the side effects result is on record as “cardiotoxicity”.
For IFCAPW, the “inhibition of phage PCAIWF binding to IgD2 by synthetic peptide” value in [1] is “not by the control peptide”. For the same molecule, the “inhibition of tube formation, VEGF-A stimulated (in words)” value in the data set on HUVECs (VEGF-A 30 ng/ml) was “not by the control scramble peptide”. The “inhibition of tube formation, VEGF-C stimulated (in words)” value with HUVECs (VEGF-C 100 ng/ml) is reported as “not by the control scramble peptide”. Also, in data set [2], the “inhibition of phage PCAIWF binding to IgD2-3 by synthetic peptide” value is reported as “not by the control peptide”. In [3] (FGF-1 100 ng/ml, peptide 30 μg/ml), the “effect on FGF-1 induced phosphorylation of ERK1/2” value was “no effect on this downstream signaling event”. In addition, the “effect on VEGF-A induced phosphorylation of ERK1/2” value in data set [3] (VEGF-A 100 ng/ml, peptide 30 μg/ml) is given as “no effect on this downstream signaling event”. Further, in data set [3] (VEGF-C 100 ng/ml, peptide 30 μg/ml), the “effect on VEGF-C induced phosphorylation of ERK1/2” value is given as “no effect on this downstream signaling event”.
Take “NRP-1: neuropilin-1, co-receptor for VEGF”: the “NRP-1 binding to VEGFR-1” value in the data set on human VEGFR-1 is recorded as “strong interaction”. Further, on VEGFR-1 [4], the Kd (in general, the constant that tells how readily two partners part at equilibrium) was about 1.8 nM.
For PCAIWF [phage PCAIWF], in the data set with VEGFR-2, the “phage binding to VEGFR-2” value is “not to the other receptors, VEGFR-1 and VEGFR-2”. Also, in the data set with mouse VEGFR-3, the “phage binding to mouse VEGFR-3” value is “both phages bound to mouse and human VEGFR-3”. Besides, the “phage binding to NRP-1” value with NRP-1 is “not to the other receptors, VEGFR-1 and VEGFR-2 (Fig. 1, C and D), including the two other non-RTKs, NRP-1 and NRP-2”. Further, the “phage binding to NRP-2” value in the data set on NRP-2 was “not to the other receptors, VEGFR-1 and VEGFR-2 (Fig. 1, C and D), including the two other non-RTKs, NRP-1 and NRP-2”. Moreover, the “phage binding to human VEGFR-3” value in the data set with human VEGFR-3 is “both phages bound to mouse and human VEGFR-3”. In addition, the “phage binding to VEGFR-1” value with VEGFR-1 [5] is “not to the other receptors, VEGFR-1 and VEGFR-2”.
As to “aflibercept: ligand-binding domain of VEGFR-1 fused to an Ig constant region”, the “clinical efficacy in ophthalmology” value in data set [6] is “better efficacy compared to bevacizumab and ranibizumab”. Moreover, in the data set on VEGF family, the “VEGF family members targeted” value is “will target multiple members of the VEGF family (VEGF-A, VEGF-B, and PlGF) but will miss others (VEGF-C and VEGF-D)”.

B1: VEGF-C: VEGF family member, recombinant human ligand (protein)
chain: AHYNTEILKSIDNEWRKTQCMPREVCIDVGKEFGVATNTFFKPPCVSVYRCGGCCNSEGLQCMNTSTSYLSKTLFEITVPLSQGPKPVTISFANHTSCRCMSKLDVYRQVHSIIRR
In the case of B1, in data set [7], the “VEGF-C binding to IgD2” value is given as “binds to both recombinant ligand-binding domains IgD2”. Further, the “phosphorylation of ERK1/2 upon growth factor stimulation” value in data set [3] (growth factor 100 ng/ml, 1% DMSO, heparin 10 U/ml) is on record as “phosphorylation of ERK1/2 increases”. Besides, in the data set with VEGFR-3 [8], the “inhibition of phage PCAIWF binding to VEGFR-3 by growth factor” value is recorded as “Only VEGF-C prevents the binding of phage PCAIWF to the receptor (Fig. 2A) in a dose-dependent manner”. For the same molecule, the “VEGF-C binding to IgD2-3” value in data set [9] was “binds to both recombinant ligand-binding domains IgD2 (Fig. 2F) and IgD2-3”. The “inhibition of phage WVCSGG binding to VEGFR-3 by growth factor” value in the data set with VEGFR-3 [10] is “binding of phage WVCSGG to VEGFR-3 is also inhibited by VEGF-C”.

B2: human VEGFR-1 extracellular domain (Fc fusion) (Fc fusion)
chain: SKLKDPELSLKGTQHIMQAGQTLHLQCRGEAAHKWSLPEMVSKESERLSITKSACGRNGKQFCSTLTLNTAQANHTGFYSCKYLAVPTSKKKETESAIYIFISDTGRPFVEMYSEIPEIIHMTEGRELVIPCRVTSPNITVTLKKFPLDTLIPDGKRIIWDSRKGFIISNATYKEIGLLTCEATVNGHLYKTNYLTHRQTNTIIDVQISTPRPVKLLRGHTLVLNCTATTPLNTRVQMTWSYPDEKNKRASVRRRIDQSNSHANIFYSVLTIDKMQNKDKGLYTCRVRSGPSFKSVNTSVHIYDKAFITVKHRKQQVLETVAGKRSYRLSMKVKAFPSPEVVWLKDGLPATEKSARYLTRGYSLIIKDVTEEDAGNYTILLSIKQSNVFKNLTATLIVNVKPQIYEKAVSSFPDPALYPLGSRQILTCTAYGIPQPTIKWFWHPCNHNHSEARCDFCSNNEESFILDADSNMGNRIESITQRMAIIEGKNKMASTLVVADSRISGIYICIASNKVGTVGRNISFYITDVPNGFHVNLEKMPTEGEDLKLSCTVNKFLYRDVTWILLRTVNNRTMHYSISKQKMAITKEHSITLNLTIMNVSLQDSGTYACRARNVYTGEEILQKKEITIRDQEAPYLLRNLSDHTVAISSSTTLDCHANGVPEPQITWFKNNHKIQQEPGIILGPGSSTLFIERVTEEDEGVYHCKATNQKGSVESSAYLTVQGTSDKSNLE
With B2, in the data set with rat NRP-2, the binding result is “binds”.
